The source made the active and inactive calls.
Assays:
[1] = tested on: MCF7; experiment: Induction of apoptosis in human MCF7 cells assessed as early apoptotic cells at 100 uM after 48 hrs by Annexin V-FITC/propidium iodide staining-based flow cytometric analysis (reference value: 16 %); type: functional
[2] = tested on: MCF7; experiment: Induction of ROS generation in human MCF7 cells at 100 uM pretreated for 1 hr with ROS scavenger, NAC followed by compound addition and measured after 72 hrs by DCFDA staining-based flow cytometric analysis; type: functional, cell-based
How it was run: (§1)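 MCF-7 treated at 100 μM, SKBR3 at 25 μM, for 24, 48 and 72 h, alone or after NAC (10 mM) pretreatment. ROS measured by DCFDA staining and flow cytometry. Significance set at p < 0.01 vs untreated or vs treated-alone cells.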

[3] = tested on: SK-BR-3; experiment: Induction of apoptosis in human SK-BR-3 cells assessed as early apoptotic cells at 25 uM after 72 hrs by Annexin V-FITC/propidium iodide staining-based flow cytometric analysis (reference value: 1 to 9 %); type: functional
[4] = Displacement of [3H]-(+)-MK-801 from PCP binding site of NMDA receptor in pig brain cortex membranes after 120 mins by scintillation counting analysis; type: cell membranes, Sus scrofa, Cerebral cortex, Membrane
[5] = tested on: MCF7; experiment: Induction of apoptosis in human MCF7 cells assessed as late apoptotic cells at 100 uM after 72 hrs by Annexin V-FITC/propidium iodide staining-based flow cytometric analysis (reference value: 1 to 2 %); type: functional
[6] = tested on: SK-BR-3; experiment: Induction of apoptosis in human SK-BR-3 cells transfected with siNMDA receptor assessed as active caspase-3 level at 25 uM incubated for 72 hrs by Western blot analysis; type: functional, cell-based
How it was run: (§2)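 Cells transfected with siNMDA R (GluN1) or left untransfected, then treated 72 h (MCF-7 100 μM, SKBR3 25 μM) or left untreated. Cleaved caspase-3 detected by immunoblot; densitometry normalised to GAPDH; p < 0.01 threshold.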

[7] = tested on: MCF7; experiment: Induction of apoptosis in human MCF7 cells assessed as late apoptotic cells at 100 uM after 48 hrs by Annexin V-FITC/propidium iodide staining-based flow cytometric analysis (reference value: 2 %); type: functional
[8] = tested on: SK-BR-3; experiment: Induction of apoptosis in human SK-BR-3 cells after 48 to 72 hrs by AnnexinV-FITC/PI staining based flow cytometric analysis; type: functional, cell-based; conditions: time hrs 48-72
[9] = tested on: SK-BR-3; experiment: Induction of apoptosis in human SK-BR-3 cells at 25 uM by AnnexinV-FITC/PI staining based flow cytometric analysis; type: functional, cell-based; conditions: time hrs 48-72, TDE = time-dependent effect
[10] = tested on: MCF7; experiment: Induction of apoptosis in human MCF7 cells at 100 uM by AnnexinV-FITC/PI staining based flow cytometric analysis; type: functional, cell-based; conditions: time hrs 48-72, TDE = time-dependent effect
[11] = tested on: SK-BR-3; experiment: Induction of apoptosis in human SK-BR-3 cells assessed as necrotic cells at 25 uM after 72 hrs by Annexin V-FITC/propidium iodide staining-based flow cytometric analysis (reference value: 1 to 3 %); type: functional
[12] = Apparent permeability in human Caco2 cells; type: ADME, cell-based; conditions: caco-2
[13] = tested on: SK-BR-3; experiment: Induction of apoptosis in human SK-BR-3 cells assessed as late apoptotic cells at 25 uM after 72 hrs by Annexin V-FITC/propidium iodide staining-based flow cytometric analysis (reference value: 1 to 3 %); type: functional
[14] = tested on: SK-BR-3; experiment: Induction of ROS generation in human SK-BR-3 cells at 25 uM pretreated for 1 hr with ROS scavenger, NAC followed by compound addition and measured after 72 hrs by DCFDA staining-based flow cytometric analysis; type: functional, cell-based; how it was run: as §1
[15] = tested on: MCF7; experiment: Induction of apoptosis in human MCF7 cells transfected with siNMDA receptor assessed as late apoptotic cells at 100 uM after 72 hrs by Annexin V-FITC/propidium iodide staining-based flow cytometric analysis (reference value: 4 %); type: functional
[16] = tested on: MCF7; experiment: Induction of apoptosis in human MCF7 cells transfected with siNMDA receptor assessed as active caspase-3 level at 100 uM incubated for 72 hrs by Western blot analysis; type: functional, cell-based; how it was run: as §2
[17] = tested on: MCF7; experiment: Induction of apoptosis in human MCF7 cells transfected with siNMDA receptor assessed as early apoptotic cells at 100 uM after 72 hrs by Annexin V-FITC/propidium iodide staining-based flow cytometric analysis (reference value: 33 %); type: functional
[18] = tested on: SK-BR-3; experiment: Induction of apoptosis in human SK-BR-3 cells transfected with siNMDA receptor assessed as late apoptotic cells at 25 uM after 72 hrs by Annexin V-FITC/propidium iodide staining-based flow cytometric analysis (reference value: 2 %); type: functional
[19] = tested on: MCF7; experiment: Induction of mitochondrial membrane depolarization in human MCF7 cells at 100 uM by JC1 staining based flow cytometric analysis; type: functional, cell-based
How it was run: (§3)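 Mitochondrial membrane potential (Δψm) in untreated versus treated cells (MCF-7 100 μM, SKBR3 25 μM), assessed by JC-1 staining.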

[20] = tested on: SK-BR-3; experiment: Cytotoxicity against siNMDA receptor transfected human SK-BR-3 cells assessed as reduction in cell viability after 48 hrs by SRB assay; type: functional
How it was run: (§4)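 GluN1 subunit knocked down by siNMDA R transfection, confirmed by qRT-PCR and Western blot; compared with untransfected cells. SRB viability read after 48 h exposure to a range of concentrations. Mean ± SE of three separate experiments.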

[21] = tested on: MCF7; experiment: Cytotoxicity against human MCF7 cells assessed as reduction in cell viability after 48 hrs by SRB assay; type: functional
How it was run: (§5)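 Followed the NCI SRB protocol: cells exposed 48 h to a range of concentrations. GI50 is the concentration giving 50% net growth inhibition; TGI is 100% growth inhibition; LC50 kills 50% of initial cells. Mean ± SE of three separate experiments.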

[22] = tested on: SK-BR-3; experiment: Induction of apoptosis in human SK-BR-3 cells transfected with si-NMDA receptor assessed as necrotic cells at 25 uM after 72 hrs by Annexin V-FITC/propidium iodide staining-based flow cytometric analysis (reference value: 4 %); type: functional
[23] = tested on: MCF7; experiment: Cytotoxicity against siNMDA receptor transfected human MCF7 cells assessed as reduction in cell viability after 48 hrs by SRB assay; type: functional; how it was run: as §4
[24] = tested on: SK-BR-3; experiment: Cytotoxicity against human SK-BR-3 cells assessed as reduction in cell viability incubated for 48 hrs by SRB assay; type: functional; how it was run: as §5
[25] = tested on: SK-BR-3; experiment: Induction of apoptosis in human SK-BR-3 cells assessed as late apoptotic cells at 25 uM after 48 hrs by Annexin V-FITC/propidium iodide staining-based flow cytometric analysis (reference value: 2 %); type: functional
[26] = tested on: MCF7; experiment: Induction of apoptosis in human MCF7 cells transfected with siNMDA receptor assessed as necrotic cells at 100 uM after 72 hrs by Annexin V-FITC/propidium iodide staining-based flow cytometric analysis (reference value: 3 %); type: functional
[27] = tested on: MCF7; experiment: Induction of ROS generation in human MCF7 cells at 100 uM after 72 hrs by DCFDA staining-based flow cytometric analysis; type: functional, cell-based; how it was run: as §1
[28] = tested on: SK-BR-3; experiment: Induction of apoptosis in human SK-BR-3 cells assessed as necrotic cells at 25 uM after 48 hrs by Annexin V-FITC/propidium iodide staining-based flow cytometric analysis (reference value: 2 %); type: functional
[29] = tested on: SK-BR-3; experiment: Induction of mitochondrial membrane depolarization in human SK-BR-3 cells at 25 uM by JC1 staining based flow cytometric analysis; type: functional, cell-based; how it was run: as §3
[30] = tested on: MCF7; experiment: Induction of apoptosis in human MCF7 cells assessed as necrotic cells at 100 uM after 72 hrs by Annexin V-FITC/propidium iodide staining-based flow cytometric analysis (reference value: 1 to 5 %); type: functional
[31] = tested on: MCF7; experiment: Induction of apoptosis in human MCF7 cells assessed as necrotic cells at 100 uM after 48 hrs by Annexin V-FITC/propidium iodide staining-based flow cytometric analysis (reference value: 7 %); type: functional
[32] = tested on: SK-BR-3; experiment: Induction of apoptosis in human SK-BR-3 cells transfected with siNMDA receptor assessed as early apoptotic cells at 25 uM after 72 hrs by Annexin V-FITC/propidium iodide staining-based flow cytometric analysis (reference value: 35 %); type: functional
[33] = tested on: SK-BR-3; experiment: Induction of ROS generation in human SK-BR-3 cells at 25 uM after 72 hrs by DCFDA staining-based flow cytometric analysis; type: functional, cell-based; how it was run: as §1
[34] = tested on: MCF7; experiment: Induction of apoptosis in human MCF7 cells after 48 to 72 hrs by AnnexinV-FITC/PI staining based flow cytometric analysis; type: functional, cell-based; conditions: time hrs 48-72
[35] = tested on: SK-BR-3; experiment: Induction of apoptosis in human SK-BR-3 cells assessed as early apoptotic cells at 25 uM after 48 hrs by Annexin V-FITC/propidium iodide staining-based flow cytometric analysis (reference value: 9 %); type: functional
[36] = Metabolic stability in human liver microsomes; type: ADME, Microsome
[37] = tested on: MCF7; experiment: Induction of apoptosis in human MCF7 cells assessed as early apoptotic cells at 100 uM after 72 hrs by Annexin V-FITC/propidium iodide staining-based flow cytometric analysis (reference value: 2 to 13 %); type: functional
[38] = tested on: SK-BR-3; experiment: Induction of apoptosis in human SK-BR-3 cells assessed as fold increase in cleavage of pro-caspase 3 at 25 uM incubated for 72 hrs by Western blot analysis relative to control; type: functional
How it was run: (§6)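 Caspase-3 immunoblot after 72 h treatment (MCF-7 100 μM, SKBR3 25 μM), tracking procaspase-3 cleavage to the active form. Densitometry normalised to GAPDH loading control.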

[39] = tested on: MCF7; experiment: Induction of apoptosis in human MCF7 cells assessed as fold increase in cleavage of pro-caspase 3 at 100 uM incubated for 72 hrs by Western blot analysis relative to control; type: functional; how it was run: as §6
[40] = tested on: SK-BR-3; experiment: Induction of apoptosis in human SK-BR-3 cells transfected with siNMDA receptor after 72 hrs by Annexin V-FITC/propidium iodide staining-based flow cytometric analysis; type: functional, cell-based
[41] = tested on: SK-BR-3; experiment: Induction of apoptosis in human SK-BR-3 cells transfected with siNMDA receptor assessed as active caspase-3 level incubated for 72 hrs by Western blot analysis; type: functional, cell-based; how it was run: as §2
[42] = tested on: MCF7; experiment: Induction of apoptosis in human MCF7 cells transfected with siNMDA receptor after 72 hrs by Annexin V-FITC/propidium iodide staining-based flow cytometric analysis; type: functional, cell-based
[43] = tested on: MCF7; experiment: Induction of apoptosis in human MCF7 cells transfected with siNMDA receptor assessed as active caspase-3 level incubated for 72 hrs by Western blot analysis; type: functional, cell-based; how it was run: as §2

NC[C@H]1COCC(c2ccccc2)(c2ccccc2)O1
Activity [1]: 26%
Activity [2]: inactive
Activity [3]: 11%
Ki [4]: > 10 µM
Activity [5]: 19%
Activity [6]: inactive
Activity [7]: 8%
Activity [8]: Dose-dependent effect
Activity [9]: Tde
Activity [10]: Tde
Activity [11]: 17%
permeability [12]: Permeable
Activity [13]: 15%
Activity [14]: inactive
Activity [15]: 5%
Activity [16]: inactive
Activity [17]: 26%
Activity [18]: 3%
Activity [19]: inactive
GI50 [20]: 57 µM
Activity [21]: Dose-dependent effect
GI50 [21]: 99 µM
Activity [22]: 8%
GI50 [23]: 520 µM
Activity [24]: Dose-dependent effect
GI50 [24]: 23 µM
Activity [25]: 5%
Activity [26]: 7%
Activity [27]: Active
Activity [28]: 4%
Activity [29]: inactive
Activity [30]: 9%
Activity [31]: 8%
Activity [32]: 24%
Activity [33]: Active
Activity [34]: Dose-dependent effect
Activity [35]: 19%
Stabilty [36]: Stable
Activity [37]: 16%
fold change (FC) [38]: 5.1
fold change (FC) [39]: 3.2

NC[C@@H]1COCC(c2ccccc2)(c2ccccc2)O1
Activity [40]: Active
Ki [4]: 0.497 µM
permeability [12]: Permeable
Activity [41]: Active
GI50 [20]: 66 µM
Activity [21]: Dose-dependent effect
GI50 [21]: 250 µM
GI50 [23]: 210 µM
Activity [24]: Dose-dependent effect
GI50 [24]: 74 µM
Activity [42]: Active
Activity [43]: Active
Stabilty [36]: Stable

NC[C@H]1COC[C@](c2ccccc2)(C2CCCCC2)O1 (relative stereo)
GI50 [21]: 65.3 µM
LC50 (concentration killing 50% of initial cells) [21]: 176 µM
TGI [21]: 107 µM
GI50 [24]: 23.8 µM
LC50 (concentration killing 50% of initial cells) [24]: > 300 µM
TGI [24]: 192 µM

NCC1COCC(c2ccccc2)(c2ccccc2)O1 (racemic)
GI50 [21]: 74.4 µM
LC50 (concentration killing 50% of initial cells) [21]: 253 µM
TGI [21]: 137 µM
GI50 [24]: 31.2 µM
LC50 (concentration killing 50% of initial cells) [24]: > 300 µM
TGI [24]: 200 µM

CN[C@]1(c2ccccc2Cl)CCCCC1=O [ESKETAMINE]
GI50 [21]: > 300 µM
TGI [21]: > 300 µM
GI50 [24]: > 300 µM
TGI [24]: > 300 µM

NC[C@@H]1COC[C@](c2ccccc2)(C2CCCCC2)O1 (relative stereo)
GI50 [21]: 89.7 µM
LC50 (concentration killing 50% of initial cells) [21]: 244 µM
TGI [21]: 148 µM
GI50 [24]: 25.8 µM
LC50 (concentration killing 50% of initial cells) [24]: > 300 µM
TGI [24]: 180 µM

C[C@]12N[C@H](Cc3ccccc31)c1ccccc12 [DIZOCILPINE]
GI50 [21]: > 300 µM
TGI [21]: > 300 µM
GI50 [24]: > 300 µM
TGI [24]: > 300 µM
